ChEMBL document CHEMBL1806443, “Novel imidazo[4,5-b]pyridine and triaza-benzo[c]fluorene derivatives: synthesis, antiproliferative activity and DNA binding studies” (Eur J Med Chem, 2011)
pIC50: −log10 of the molar value. Calls of active or inactive are those of the source. The rule behind the calls is not given here.

Columns and labels:
SW-620 [1] = test: Cytostatic activity against human SW620 cells at 1 to 10 uM after 72 hrs by MTT assay; assay type: functional, cell-based
Summary of the method: (§1)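 Monolayers in DMEM with 10% FBS, 2 mM L-glutamine, penicillin and streptomycin (37 °C, 5% CO2) were seeded at 3000–6000 cells/well on day 0. Five 10-fold dilutions (0.01–100 µM) were added, followed by 72-h incubation and MTT read-out. Absorbances were converted to percentage growth by the NIH formulae. Each point was run in quadruplicate in three experiments; ANOVA with Tukey test.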

HEp-2 = test: Antiproliferative activity against human Hep2 cells after 72 hrs by MTT assay; assay type: functional, cell-based; conditions: Homo sapiens, HEp-2, 72 h
Summary of the method: (§2)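 Monolayer cells in DMEM with 10% FBS, 2 mM L-glutamine, penicillin and streptomycin at 37 °C, 5% CO2. Seeded at 3000-6000 cells/well by doubling time on day 0. Five 10-fold dilutions (0.01–100 µM) were added and incubated 72 h. MTT read-out, converted to percentage growth. IC50 by linear regression between bracketing concentrations. Quadruplicate points, three independent experiments, ANOVA/Tukey p<0.05.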

Nucleic Acid [2] = test: Binding affinity to calf thymus DNA assessed as change in melting temperature at compound to polynucleotide ratio of 0.3 by UV-VIS spectroscopic analysis; assay type: nucleic-acid assay; conditions: Bos taurus
Summary of the method: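 ct-DNA alone or with compound at set r = [compound]/[polynucleotide], in cacodylate buffer pH 7.0, I = 0.05 mol dm^-3. Absorbance at 260 nm followed against temperature, ligand absorbance subtracted, curves normalized. Tm is the transition midpoint, from the first-derivative maximum or by tangent method. ΔTm = Tm(complex) − Tm(free DNA), mean of ≥2 runs, error ±0.5 °C.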

MCF7 = test: Cytostatic activity against human MCF7 cells at 1 to 10 uM after 72 hrs by MTT assay; assay type: functional, cell-based; summary of the method: as §1
MIA PaCa-2 [3] = test: Induction of apoptosis in human MIAPaCa2 cells assessed as morphological change at 10 uM after 24 to 48 hrs by microscopic analysis; assay type: functional, cell-based
Summary of the method: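 Cells were seeded at 3 × 10^4 per well and exposed 24 h later to 1, 5 or 10 µM for 24 and 48 h. Apoptotic morphology (cell shrinkage, chromatin condensation) was scored by inverted light microscopy at 200× magnification.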

WI-38 = test: Cytostatic activity against human WI38 cells at 1 to 10 uM after 72 hrs by MTT assay; assay type: ADME, cell-based; conditions: wi-38, 72 h; summary of the method: as §1
SW-620 [4] = test: Cell cycle arrest in human SW620 cells assessed as accumulation at G2/M phase at 5 uM after 24 hrs by propidium iodide staining based flow cytometeric analysis (reference value: 22.3 +/- 2.9%); assay type: functional
MIA PaCa-2 [5] = test: Cell cycle arrest in human MIAPaCa2 cells assessed as accumulation at S phase at 10 uM after 24 hrs by propidium iodide staining based flow cytometeric analysis (reference value: 29.2 +/- 4.2%); assay type: functional
SW-620 [6] = test: Cell cycle arrest in human SW620 cells assessed as accumulation at subG1 phase at 1 uM after 24 hrs by propidium iodide staining based flow cytometeric analysis (reference value: 18 +/- 1%); assay type: functional
Nucleic Acid [7] = test: Binding affinity to calf thymus DNA assessed as fluorescence quenching at compound to DNA ratio of < 0.1 by fluorimetric titrations; assay type: nucleic-acid assay; conditions: Bos taurus
Summary of the method: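 Fluorimetric titration: portions of ct-DNA (sonicated, filtered, concentration as phosphate) added to compound in cacodylate buffer pH 7.0, I = 0.05 mol dm^-3. Emission 350–600 nm, sample absorbance <0.05 at excitation, mostly DNA excess (r < 0.1). Ks and n = [bound compound]/[DNA phosphate] by non-linear least-squares Scatchard fitting.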

SW-620 [8] = test: Cell cycle arrest in human SW620 cells assessed as accumulation at subG1 phase at 10 uM after 48 hrs by propidium iodide staining based flow cytometeric analysis (reference value: 29.1 +/- 1.1%); assay type: functional
Summary of the method: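 Cells seeded at 3 × 10^4 per well and treated 24 h later with 1, 5 or 10 µM for 24 and 48 h. Adherent and floating cells were pooled, washed in PBS and fixed in 70% ethanol. They were then stained with propidium iodide 10 µg/mL plus RNase A 0.2 µg/mL. Flow cytometry counted 10000 events; each point was run in triplicate; significance was taken at p < 0.05.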

SW-620 [9] = test: Cell cycle arrest in human SW620 cells assessed as accumulation at G1 phase at 1 uM after 48 hrs by propidium iodide staining based flow cytometeric analysis (reference value: 52.7 +/- 0.9%); assay type: functional
MIA PaCa-2 [10] = test: Cell cycle arrest in human MIAPaCa2 cells assessed as accumulation at S phase at 1 uM after 48 hrs by propidium iodide staining based flow cytometeric analysis (reference value: 20.5 +/- 0.2%); assay type: functional
HeLa [11] = test: Antiproliferative activity against human HeLa cells at 0.1 to 10 uM after 72 hrs by MTT assay; assay type: functional, cell-based; summary of the method: as §2
Nucleic Acid [12] = test: Binding affinity to calf thymus DNA assessed as hypochromic changes at 364 nm wavelength by UV-Vis spectrophotometric titrations; assay type: nucleic-acid assay; conditions: Bos taurus
Summary of the method: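 UV/Vis titration: aliquots of ct-DNA (concentration as phosphate) added to compound solution in sodium cacodylate buffer pH 7.0, I = 0.05 mol dm^-3, 1 cm quartz cuvettes. Hypochromism followed at band maxima. Compound absorbance linear up to 2.0 × 10^-5 mol dm^-3. Binding data fitted by the Scatchard equation.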

MIA PaCa-2 [13] = test: Cell cycle arrest in human MIAPaCa2 cells assessed as accumulation at S phase at 10 uM after 48 hrs by propidium iodide staining based flow cytometeric analysis (reference value: 20.5 +/- 0.2%); assay type: functional
SW-620 [14] = test: Cell cycle arrest in human SW620 cells assessed as accumulation at S phase at 5 uM after 48 hrs by propidium iodide staining based flow cytometeric analysis (reference value: 31.9 +/- 1%); assay type: functional
MIA PaCa-2 [15] = test: Cell cycle arrest in human MIAPaCa2 cells assessed as accumulation at G2/M phase at 10 uM after 48 hrs by propidium iodide staining based flow cytometeric analysis (reference value: 14.3 +/- 1.8%); assay type: functional
MIA PaCa-2 [16] = test: Cell cycle arrest in human MIAPaCa2 cells assessed as accumulation at G2/M phase at 1 uM after 48 hrs by propidium iodide staining based flow cytometeric analysis (reference value: 14.3 +/- 1.8%); assay type: functional
MIA PaCa-2 [17] = test: Cell cycle arrest in human MIAPaCa2 cells assessed as accumulation at G2/M phase at 1 uM after 24 hrs by propidium iodide staining based flow cytometeric analysis (reference value: 19.5 +/- 3.9%); assay type: functional
HeLa [18] = test: Antiproliferative activity against human HeLa cells after 72 hrs by MTT assay; assay type: functional, cell-based; conditions: Homo sapiens, HeLa, 72 h; summary of the method: as §2
MIA PaCa-2 [19] = test: Cell cycle arrest in human MIAPaCa2 cells assessed as accumulation at G1 phase at 1 uM after 48 hrs by propidium iodide staining based flow cytometeric analysis (reference value: 65.2 +/- 1.9%); assay type: functional
MIA PaCa-2 [20] = test: Cell cycle arrest in human MIAPaCa2 cells assessed as accumulation at subG1 phase at 10 uM after 24 hrs by propidium iodide staining based flow cytometeric analysis (reference value: 48.7 +/- 0.7%); assay type: functional
SW-620 [21] = test: Antiproliferative activity against human SW620 cells at 0.1 to 10 uM after 72 hrs by MTT assay; assay type: functional, cell-based; summary of the method: as §2
MIA PaCa-2 [22] = test: Cytostatic activity against human MIAPaCa2 cells at 1 to 10 uM after 72 hrs by MTT assay; assay type: functional, cell-based; summary of the method: as §1

For `Cl.c1cnc2nc3ccc4ccc(C5=NCCN5)cc4n3c2c1`, the Activity (SW-620 [1]) was “Active”, the pIC50 (HEp-2) was 6.57 and the ΔTm (Nucleic Acid [2]) was 6.4 °C. For the same molecule, the Activity (MCF7) was “Active”, the Activity (MIA PaCa-2 [3]) was “Active” and the Activity (WI-38) was “Toxic”. For the same molecule, the Activity (SW-620 [4]) was 2.1%, the Activity (MIA PaCa-2 [5]) was 29.3% and the Activity (SW-620 [6]) was 14.3%. For the same molecule, the Activity (Nucleic Acid [7]) was “Active”, the Activity (SW-620 [8]) was 40.6% and the Activity (SW-620 [9]) was 35.1%. The Activity (MIA PaCa-2 [10]) was 34.6%, the Activity (HeLa [11]) was “Active” and the Activity (Nucleic Acid [12]) was 35%. For the same molecule, the Activity (MIA PaCa-2 [13]) was 56.9%, the Activity (SW-620 [14]) was 7.5% and the Activity (MIA PaCa-2 [15]) was 16.9%. It also gave an Activity (MIA PaCa-2 [16]) of 23%, an Activity (MIA PaCa-2 [17]) of 21.3% and a pIC50 (HeLa [18]) of 6.39. The Activity (MIA PaCa-2 [19]) was 42.4%, the Activity (MIA PaCa-2 [20]) was 50.2% and the Activity (SW-620 [21]) was “Active”. The Activity (MIA PaCa-2 [22]) was “Active”.
